NR1D1 modulator: modulators of human Rev-erb alpha DNA binding. P20393. Rev-erbα–FITC-DNA binding, fluorescence polarization, 90 min. activity, % at 10 µM. hit rate 0.79% among 370,000;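 active = activity above about 14%, limit read from the data; passing the limit was not always enough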;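 note: 0% = DMSO wells with 35 nM protein and 100% = DMSO wells with 750 nM protein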
Rin1-Abl PPI inh: human Rin1-Abl interaction inhibition; P00519+Q13671; TR-FRET Rin1/Abl binding, biochemical; inhibition, % at 7.35 µM; hit rate 0.4% among 360,000; AID 588664; in the data active = inhibition above about 5%, passing the limit was not always enough
TbMetRS inhib: blocks T. brucei methionyl-tRNA synthetase activity | purified T. brucei MetRS, ATP depletion, Kinase-Glo luminescence | hit rate 0.4% among 360,000 | AID 624268 | inhibition, % at 11.9 µM;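 active = inhibition above a per-plate cutoff of the control wells' mean inhibition plus 3 SD, cut at about 5.5% in these data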;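 note: 0% = DMSO wells median and 100% = median of wells with control inhibitor compound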
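Test system – parasite MetRS enzyme · Reagent – substrates ATP, L-methionine and bulk Escherichia coli tRNA · Doses – 11.9 µM compound single dose, 0.9% DMSO · Times – 15 min enzyme-compound preincubation, 2 h reaction, 10 min detection, 25 °C · Signal – Kinase-Glo luminescence, ATP depletion format · Controls – DMSO-only wells as low control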
PG9 Ab binder: binds the HIV-1 gp120 antibody PG9. TR-FRET gp120-PG9 antibody binding. inhibition, % at 6.7 µM. hit rate 0.43% among 360,000. AID 624416; in the data active = inhibition above about 8.5%
Rev-erbA confirm: confirmation of modulators of human Rev-erb alpha DNA binding; hit rate 61% among 3,000; activation, % at 25 µM; AID 1259319; shares compounds with NR1D1 modulator; Rev-erb alpha FITC-DNA binding, fluorescence polarization, 90 min;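 active = activation at or above a set limit, or at least 3 SD above the negative control mean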;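 note: 0% = 35 nM protein with DMSO and 100% = 750 nM protein high control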
RORg counter: affects RORgamma DNA binding in a Rev-erb alpha counter-screen; shares compounds with NR1D1 modulator; purified RORgamma protein-FITC-DNA binding, fluorescence polarization; IC50, µM; hit rate 8% among 910;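 active = Compounds whose fitted half-maximal concentration for disrupting protein-DNA binding is below 10 micromolar; the record names Rev-erb in its text, so the target is in doubt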
Starred values were filed as active, the others as inactive; i = inactive; . = no result given; ! = a repeat was not active. The list is not random: actives were taken first. Their share in the collection is about 1.8%.

SMILES	NR1D1 modulator	Rin1-Abl PPI inh	TbMetRS inhib	PG9 Ab binder	Rev-erbA confirm	others
COc1cc(F)c(S(=O)(=O)N2CCCN(S(=O)(=O)c3cccc(N)c3)CC2)c(F)c1	1	.	.	.	.
CCN(CC)c1ccc2cc(C(N)=O)c(=N)oc2c1	55*	-7	1	-5	24*
COc1ccc2c(c1)c1nc3n(c(=O)c1n2CC(=O)Nc1cc(C)[nH]n1)CCS3	19*	.	.	-1	-1
CCc1ccc(-c2cc(C(F)(F)F)n3nc(C(=O)Nc4c(C)nn(Cc5ccccc5C)c4C)cc3n2)s1	.	3	0	.	.
CSc1nc2cc(C)nn2c(-c2ccccc2Cl)c1C#N	42*	0	0	-1	15
O=C(NCCO)[C@H](Cc1ccccc1)NC1(C(=O)NCCN2CCOCC2)CCCCC1	5	.	.	.	.
Cc1ccccc1NC(=O)NNC(=O)c1ccc2ccccc2c1O	2	6	0	-2	.
Cc1ccc(-c2nn3c(C)nnc3s2)cc1NCc1c(F)cccc1Cl	23*	0	0	-1	2
COc1ccc(-c2ccc(=O)n(CC(=O)Nc3ccc4c(c3)OCCO4)n2)cc1	18*	2	0	1	11
COc1ccc(-c2nnn3c2nc(NCc2ccccc2)c2ccccc23)cc1	23*	-2	0	-2	17*
CCN(CC)c1ccc(/C=C2\C(=N)N3N=C(CC(=O)N4CCOCC4)SC3=NC2=O)cc1	37*	-2	0	-3	22*
CCN1C(=O)[C@H]2[C@@H](c3ccc(-c4cccc(Cl)c4)c(OC)c3)N[C@@](C)(C(=O)OC)[C@H]2C1=O	3	1	0	1	.
COc1ccc(CNC(=O)COC(=O)c2cc(-c3ccc(Cl)s3)nc3ccccc23)cc1	121*	-4	0	6	61*
O=C(Nc1ccccc1N1CCOCC1)C1(c2ccc(Cl)cc2)CCC1	20*	-2	-1	-1	9
Cc1cc(CSCc2ccc(Cl)cc2)no1	-1	-1	0	-1	.
O=C(Nc1scc(-c2ccccc2)c1C(=O)O)c1ccco1	-1	-3	0	0	.
CC12C=CC(=O)C=C1CCC1C2C(O)CC2(C)C1CCC2(O)C(=O)CO (configuration not stated)	-3	-1	-1	-1	.
COc1cccc(C(=O)n2ccc3ccc(-c4ccc5ccn(Cc6ccc(C#N)cc6)c5c4)cc32)c1	48*	.	.	.	9
COc1ccc(OC)c(COC(=O)c2cc([N+](=O)[O-])ccc2N2CCOCC2)c1	2	-3	0	2	.
Cc1cc(C)cc(N(CC(=O)NC2CCC(C)CC2)S(=O)(=O)c2ccc(Br)s2)c1 (configuration not stated)	-6	.	.	.	.
Cc1ccc2cc(C#N)c(SCC(=O)N3CCCc4ccccc43)nc2c1	60*	-1	-1	-2	44*	RORg counter=>40
O=C1NC(c2ccccc2)(c2ccccc2)C(=O)N1CNc1ccccn1	1	.	.	1	.
C[C@@H]1N[C@H]2N(C1=O)c1ccccc1[C@@]21C[C@@H]2C(=O)N[C@](C)(O1)c1nc3ccccc3c(=O)n12	6	.	.	.	.
Cc1cccc(C(=O)Nc2ccc(N3CCN(c4ccc(C(F)(F)F)cn4)CC3)nc2)c1	65*	1	0	0	-4
COc1cccc(C(=O)n2ccc3ccc(-c4ccc5ccn(C(=O)c6cccc(OC)c6)c5c4)cc32)c1	44*	.	.	.	85*	RORg counter=i
SMILES	NR1D1 modulator	Rin1-Abl PPI inh	TbMetRS inhib	PG9 Ab binder	Rev-erbA confirm	others
CCCc1cc(=O)n2[nH]c(-c3ccc(Br)cc3)cc2n1	1	1	0	8	.
CCOc1ccc(CCNC(=O)COC(=O)c2ccc(C)c([N+](=O)[O-])c2)cc1OCC	0	2	0	-1	.
Cc1cc(-c2nnc(SCC(=O)Nc3c(C)cccc3C)n2N)n[nH]1	-3	.	.	0	.
COc1ccc(N2C(=O)c3n[nH]c(C)c3C2c2ccc(F)cc2)cc1 (configuration not stated)	0	.	.	0	.
Cc1cc2c(s1)c1cnn(Cc3cc(F)c(F)cc3F)c(=O)c1n2C	26*	.	.	.	10
C=CCc1cccc(C2Nc3ccccc3C(=O)N2O)c1O (configuration not stated)	60*	1	0	0	32*	RORg counter=>40
CC(C)CCn1c(SCC(=O)NC2CC2)nc2cc(Cl)ccc2c1=O	20*	1	0	0	11
CC(=O)O/N=C(/c1nonc1N)N1CCN(c2ccc([N+](=O)[O-])cc2Cl)CC1	-5	0	0	-1	.
C=CCn1c(SCCN2C(=O)c3ccccc3C2=O)nc2scc(-c3ccc(F)cc3)c2c1=O	21*	-2	0	1	14
COC(=O)CCC(=O)Nc1sc(C)c(C)c1C(N)=O	0	-2	1	2	.
COc1ccc2nc(SCC(=O)Nc3ccc(S(=O)(=O)N4CCCC4)cc3)c(C#N)cc2c1	109*	-7	1	-2	74*	RORg counter=>40
COc1ccc(-c2nn(CC(=O)Nc3ccc(Cl)c(Cl)c3)c(=O)c3ccccc23)cc1	22*	5	0	2	14
Cc1nn(-c2ccc(F)cc2)c2nc(N)c(C#N)c(-c3cccs3)c12	80*	-72	-1	1	45*
COc1ccc(Br)cc1C(=O)CCC(=O)OCC(=O)Nc1cc(C(N)=O)cc(C(N)=O)c1	-4	2	0	-2	.
O=C(CSc1nnc(-c2cccs2)o1)c1ccc(F)cc1	1	.	.	.	.
COC(=O)c1ccc(CSc2nnnn2-c2ccccc2)o1	1	0	-2	0	.
Cc1nc2nc(SCC(=O)C(C)(C)C)[nH]c2cc1Br	-2	1	0	-4	.
Oc1cc2c(c(Cl)c1O)CCNCC2c1ccccc1 (configuration not stated)	-2	8	-1	-2	.
Cc1cc(=O)oc2cc(OCC(=O)Nc3ccc(F)cc3F)ccc12	21*	-2	0	1	-1
Clc1nc2c(-c3ccccc3)nnn2c2ccccc12	83*	-2	0	0	68*	RORg counter=>40
O=C(c1ccc(Cl)cc1)c1cnc(Nc2ccccc2Cl)s1	35*	-9	0	6	12
Nc1ccc2nc3c(=O)n(C4CCCCC4)c(=O)[nH]c3nc2c1	77*	-26	0	-5	83*	RORg counter=>40
CN(CCC#N)c1ccc(/C=C(\C#N)c2ccccn2)cc1	71*	-7	0	-2	75*	RORg counter=>40
COC(=O)c1ccc(-c2ccc3c(c2)[C@]2(CCC[C@@H](OCc4ccccc4)[C@@H]2NC(=O)CCc2ccccc2)C(=O)N3Cc2ccccc2)cc1	6	.	.	.	.
O=C(NCc1ccco1)C1CCCN(S(=O)(=O)c2ccc([N+](=O)[O-])cc2)C1 (configuration not stated)	-5	.	.	.	.
